# Assay outcomes deposited in PubChem by Johns Hopkins Ion Channel Center.
# Hits are enriched below; roughly 2.3% of the tested compounds scored in any of these assays.
# TRPC6 activator: mouse TRPC6 channel activation. Q61143. HEK293-TRPC6 membrane potential dye fluorescence; stronger effect = higher value. B-score at 10 µM. 310,000 tested, 0.13% active;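 active means B-score of the integrated fluorescence ratio above library mean plus 3 SD, and starting fluorescence ratio within library mean plus 5 SD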;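 further: higher score means more depolarization so channel activation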
# Target sequence (Q61143 whole entry, looked up): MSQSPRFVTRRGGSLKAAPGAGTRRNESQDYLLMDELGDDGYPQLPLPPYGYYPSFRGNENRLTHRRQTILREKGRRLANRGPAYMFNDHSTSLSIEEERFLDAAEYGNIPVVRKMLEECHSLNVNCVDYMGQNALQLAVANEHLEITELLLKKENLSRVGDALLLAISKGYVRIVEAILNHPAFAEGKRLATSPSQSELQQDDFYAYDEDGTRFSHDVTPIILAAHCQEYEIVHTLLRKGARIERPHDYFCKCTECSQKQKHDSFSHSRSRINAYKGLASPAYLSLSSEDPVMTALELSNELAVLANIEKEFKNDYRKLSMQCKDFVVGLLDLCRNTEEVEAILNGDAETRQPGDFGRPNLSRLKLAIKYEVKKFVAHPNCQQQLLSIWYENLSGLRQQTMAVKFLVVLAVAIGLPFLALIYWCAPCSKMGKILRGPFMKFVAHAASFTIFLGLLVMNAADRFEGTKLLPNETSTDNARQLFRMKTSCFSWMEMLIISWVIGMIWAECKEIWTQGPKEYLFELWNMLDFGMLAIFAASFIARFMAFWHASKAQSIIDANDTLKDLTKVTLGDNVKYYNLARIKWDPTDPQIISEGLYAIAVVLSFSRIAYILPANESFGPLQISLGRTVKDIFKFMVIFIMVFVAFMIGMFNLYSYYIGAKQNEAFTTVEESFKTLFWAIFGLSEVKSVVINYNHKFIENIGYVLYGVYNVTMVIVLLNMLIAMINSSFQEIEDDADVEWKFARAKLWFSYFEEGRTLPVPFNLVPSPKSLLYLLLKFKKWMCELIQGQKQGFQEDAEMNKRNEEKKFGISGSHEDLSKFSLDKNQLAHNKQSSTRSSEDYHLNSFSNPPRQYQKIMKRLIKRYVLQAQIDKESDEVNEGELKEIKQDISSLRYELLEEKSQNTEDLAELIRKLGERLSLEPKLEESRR
# TRPC4 agonist: activators of mouse TRPC4 channel | HEK293 TRPC4beta/mu-opioid, Fluo4 calcium fluorescence; stronger effect = higher value | B-score at 10 µM | 310,000 tested, 0.49% active;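 active means B-score above 5 SD of library B-scores, and initial fluorescence ratio not above library mean plus 5 SD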;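 further: positive B-score marks a calcium rise read as TRPC4 activation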
#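 Incubation: 45 min room-temperature Fluo4 loading, 110 s read / System: HEK293 cells stably co-expressing mouse TRPC4beta and mu-opioid receptor / Signal: Fluo4 fluorescence, kinetic / Control set: buffer (low) and maximal DAMGO (high) / Measure: integrated baseline-normalised fluorescence ratio, converted to per-well B score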
# TRPC6 inh: inhibitors of mouse TRPC6 channel. Q61143. HEK293-TRPC6, membrane potential dye, ACh-evoked depolarization; stronger effect = lower value. B-score at 10 µM. 310,000 tested, 1.1% active. AID 2553;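 active means B-score under library mean minus 3 SD, initial fluorescence not abnormally high, positive integrated signal ratio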;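 further: B-score derived from integrated fluorescence ratio over the kinetic read; more negative B-score means stronger inhibition of depolarization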
# TRPC4 PAM: allosterically enhances the mouse TRPC4 cation channel | Q9QUQ5 | HEK293 TRPC4beta/mu-opioid, DAMGO EC20, Fluo-4 Ca2+ flux; stronger effect = higher value | B-score at 10 µM | 310,000 tested, 0.42% active;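 active means B-score of calcium response area above 5 SD of library B-scores, with initial fluorescence ratio within 5 SD of library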;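 further: B-score of integrated fluorescence ratio over time as area under calcium response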
# TRPC4 inh: inhibitors of mouse TRPC4 channel. HEK293 TRPC4beta/mu-opioid, DAMGO-evoked Fluo4 calcium flux; stronger effect = lower value. B-score at 10 µM. 300,000 tested, 0.39% active. AID 2247;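 active means B-score over 3 SD under the library average, no early fluorescence shift, positive overall ratio signal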
#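 Signal: kinetic Fluo4 fluorescence imaging of calcium influx. Material: stable TRPC4beta/mu-opioid receptor HEK293 cells. Probe or stimulus: DAMGO in two steps, submaximal then maximal.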
# TRPC4 spec 2: mouse TRPC4 off-target activity of TRPC6 inhibitors, second screen | shares compounds with TRPC6 inh | HEK293 TRPC4/MOR, membrane potential dye fluorescence; channel activated by saturating DAMGO dose | inhibition, % at 10 µM | 920 tested, 42% active | AID 2776;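 active means compounds whose fluorescence signal differed from control wells by over 3 SD, either direction, in both duplicate plates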
# TRPC4 spec: tests whether TRPC6 inhibitors also affect mouse TRPC4; shares compounds with TRPC6 inh; HEK293 TRPC4/mu-opioid, membrane potential fluorescence; activity change, negative = inhibition, % at 10 µM; 920 tested, 61% active;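 active means rise or fall in signal beyond 3 SD of buffer-only wells in both replicate plates, either sign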;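 further: integrated kinetic ratio of fluorescence range over baseline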
# HEK293 MPD ctr 2-1: second counter-screen for TRPC6 inhibitors: parental HEK293 cells | parental HEK293 membrane potential dye fluorescence; maximal acetylcholine challenge after compound addition | signal change vs control, % at 10 µM | 920 tested, 31% active | shares compounds with TRPC6 inh;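 active means membrane potential signal moving either way by over 3 SD of the maximum-effect control, in both duplicate plates, meaning non-specific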
# HEK293 MPD ctr-1: checks TRPC6 inhibitor effects in parental HEK293 cells | parental HEK293 membrane potential dye fluorescence | membrane potential signal change, % at 10 µM | 920 tested, 60% active | AID 2780 | shares compounds with TRPC6 inh;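 active means membrane potential signal shifting up or down by more than 3 SD of buffer-only wells, on both duplicate plates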
# HEK293 MPD ctr-2: counter-screen for TRPC6 modulators: effect in parental HEK293 cells; membrane potential dye fluorescence; shares compounds with TRPC6 inh; membrane potential signal change, % at 10 µM; 2,400 tested, 51% active; AID 488924;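 active means membrane potential signal moves up or down beyond 5 SD from buffer-only wells, on both duplicate plates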
# HEK293 MPD ctr 2-2: second check of TRPC6 modulator effects in parental HEK293 cells; inhibition, % at 10 µM; 2,400 tested, 14% active; AID 488926; shares compounds with TRPC6 inh; membrane potential dye fluorescence; after compound, maximal acetylcholine stimulation;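 active means membrane potential signal drops by more than 5 SD from the mean control signal, in both duplicate plates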;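 further: plate controls were acetylcholine ECmax control wells for no effect and buffer only wells for full effect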
# TRPC4/MOR mod: selectivity of TRPC6 modulators against mouse TRPC4. AID 488927. 2,400 tested, 69% active. HEK293 TRPC4/mu-opioid, membrane potential fluorescence. shares compounds with TRPC6 inh. percent change from control (negative = decrease, positive = increase), % at 10 µM;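 active means membrane potential signal moved up or down beyond 5 SD of buffer control wells, in both duplicate plates, actives on both sides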;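 further: plate controls were assay buffer wells for no effect and DAMGO maximal-effect wells for full effect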
# TRPC4/MOR inh 2: second selectivity test of TRPC6 modulators against mouse TRPC4 | inhibition, % at 10 µM | shares compounds with TRPC6 inh | 2,400 tested, 55% active | HEK293 TRPC4/mu-opioid, membrane potential dye fluorescence; stimulated with maximal-effect DAMGO;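 active means drop in membrane potential signal beyond 5 SD of the control wells in both duplicate plates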;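 further: TRPC4 counter screen for TRPC6 hits run under conditions tuned for TRPC6 not TRPC4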
# TRPC6 inh conf: confirmation of mouse TRPC6 inhibitors; inhibition, % at 10 µM; 3,300 tested, 43% active; shares compounds with TRPC6 inh; HEK293-TRPC6, membrane potential dye, ACh-evoked depolarization;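 active means fluorescence ratio falls more than 5 SD below the full-stimulation control mean, in both duplicate runs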;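 further: integrated fluorescence ratio of peak minus minimum over baseline after agonist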
# TRPC6 act conf: confirmation of mouse TRPC6 activators. shares compounds with TRPC6 inh. HEK293-TRPC6 membrane potential dye fluorescence, FDSS. activation, % at 10 µM. 2,800 tested, 11% active;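 active means ratio signal rise beyond 5 SD above unstimulated control wells' mean, seen in both duplicate runs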;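 further: plate controls were buffer EC0 wells for no effect and acetylcholine ECmax response for full effect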
# Starred values were filed as active, the others as inactive; i = inactive; x = no result given.
SMILES,TRPC6 activator,TRPC4 agonist,TRPC6 inh,TRPC4 PAM,TRPC4 inh,HEK293 MPD ctr-2,HEK293 MPD ctr 2-2,TRPC4/MOR mod,TRPC4/MOR inh 2,TRPC6 inh conf,TRPC6 act conf,others
COc1ccc(C(=O)NCCc2ccc(F)cc2)cc1OC,i,i,i,i,i,x,x,x,x,x,x,
Cc1ccc(-c2c[n+](CC(=O)N3c4ccccc4Sc4ccccc43)c3n2CCC3)cc1,i,i,-5.9*,i,i,i,i,-14%*,i,71%*,i,
Brc1cccc(-c2cnc3n2CCCCC3)c1,i,i,-5.4*,i,i,136%*,i,24%*,48%*,54%*,x,
CCOC(=O)c1c(N)sc2c1CCN(CCc1ccccc1)C2,i,i,-5.9*,i,i,i,i,22%*,34%*,i,i,
CC(=O)NC(c1ccc(Cl)cc1)c1c(O)ccc2ccc(O)cc12 (stereo unspecified),i,i,i,i,i,x,x,x,x,x,x,
CCOC(=O)c1c(-c2ccccc2)csc1NC(=O)/C(C#N)=C/c1ccc(O)c(OC)c1,35*,i,i,i,i,438%*,i,92%*,i,i,129%*,
Cc1ccccc1OCC(=O)Nc1ccccc1NC(=O)c1ccco1,i,i,i,i,i,x,x,x,x,x,x,
Cc1cccc(NC(=O)CSc2nc3nc(C)cc(C)c3c(=O)[nH]2)c1,i,i,-6.9*,i,i,x,x,x,x,i,i,TRPC4 spec 2=i;TRPC4 spec=i;HEK293 MPD ctr 2-1=i;HEK293 MPD ctr-1=i
CC1=CC(C)(C)N(S(=O)(=O)c2ccc(F)cc2)c2ccccc21,i,i,i,i,i,x,x,x,x,x,x,
CCC1CCCCN1CCCNC(=O)c1ccc2c(c1)N(Cc1c(F)cccc1Cl)C(=O)CS2 (stereo unspecified),i,i,-6.5*,i,i,i,i,-17%*,82%*,78%*,i,
COc1ccc(C(=O)N/N=C/c2ccccn2)cc1OC,i,i,-7*,i,i,-296%*,i,-50%*,40%*,38%*,i,
O=C(Cc1ccc([N+](=O)[O-])cc1)c1c(O)cc(O)cc1O,i,i,-5.5*,i,i,-62%*,i,-19%*,52%*,52%*,i,
O=C(Cc1ccc(Br)cc1)Nc1ccccc1Sc1ccccc1,i,i,i,i,i,x,x,x,x,x,x,
Cc1cc(N2CCOCC2)nc(N2CCOCC2)n1,i,i,i,i,i,x,x,x,x,x,x,
C/C(=N\Nc1cc(N2CCOCC2)ncn1)c1cccc([N+](=O)[O-])c1,i,i,i,i,i,x,x,x,x,x,x,
CN(C)CCNc1ncnc2c1cnn2-c1ccc(Cl)cc1,i,i,-5.2*,i,i,i,i,i,31%*,46%*,i,
COc1ccccc1C1CCN(C(=O)c2ccccc2)CC1,i,i,i,i,i,x,x,x,x,x,x,
O=C(NCc1ccco1)c1ccc2ccccc2n1,i,i,-5.1*,i,i,i,i,i,i,44%*,x,
COc1ccc(O)c(/C=N/N=C2/C(=O)Nc3ccccc32)c1,i,i,i,i,i,x,x,x,x,x,x,
COC(=O)CCC(=O)OC1(C)C(=O)C=C2C=C(C3CC3)N(CCc3c[nH]c4ccccc34)C=C2C1=O (stereo unspecified),i,i,-7.2*,i,i,x,x,x,x,i,i,TRPC4 spec 2=i;TRPC4 spec=i;HEK293 MPD ctr 2-1=i;HEK293 MPD ctr-1=i
Cc1cc(NC(=O)c2ccc3c(c2)C(=O)N(C)C3=O)no1,i,i,-6.1*,i,i,-99%*,i,-19%*,i,i,i,
CC(C)(C)C(=O)Cn1c(=N)n(Cc2ccccc2Cl)c2ccccc21,i,i,-5.5*,i,i,164%*,i,22%*,77%*,48%*,x,
Cc1cc(Cl)ccc1OCC(=O)NCCC(=O)O,i,i,-6.6*,i,i,x,x,x,x,i,i,TRPC4 spec 2=i;TRPC4 spec=i;HEK293 MPD ctr 2-1=i;HEK293 MPD ctr-1=i
Cc1nnc(NC(=O)c2ccccc2F)s1,i,i,i,i,i,x,x,x,x,x,x,
N#CC1=C(N)SC(C(=O)c2ccccc2)C1c1cccs1 (stereo unspecified),i,i,i,i,i,x,x,x,x,x,x,
Cc1ccc(-n2ncc3ccccc3c2=O)cc1Cl,i,i,i,i,i,x,x,x,x,x,x,
CC(C)=N/N=C1\NC(=O)C(C)S1 (stereo unspecified),i,i,i,i,i,x,x,x,x,x,x,
Cc1nc(NCc2ccccn2)c2ccccc2n1,i,i,i,i,i,x,x,x,x,x,x,
O=C(/C=C/c1ccccc1)NNC(=O)c1cccnc1,i,i,i,i,i,x,x,x,x,x,x,
